Measured values: ChEMBL document CHEMBL3244427, “Nonsteroidal antiinflammatory agents. 2. Derivatives/analogues of dibenz[b,e]oxepin-3-acetic acid” (J Med Chem, 1978)

Columns and labels:
[1] = system: Rattus norvegicus; assay: Antiinflammatory activity in po dosed Donryu rat assessed as inhibition of carrageenan-induced paw edema; type: functional; conditions: read-out: ID50 (the source's name)
Procedure, shortened: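 Male Donryu rats weighing 130–160 g. Carrageenan was used to induce paw edema. ID50 was read from a regression line fitted by least squares, with 95% fiducial limits calculated by Filler's equation.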

[2] = Ulcerogenicity in po dosed Donryu rat assessed as gastric lesion; type: toxicity, organism-based, Stomach; conditions: in vivo, read-out: UD50 (the source's name)
Procedure, shortened: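 Male Donryu rats weighing 130–160 g. Gastric lesions were induced and then examined.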

[3] = Toxicity in po dosed Donryu rat assessed as mortality; type: organism-based; conditions: in vivo
Procedure, shortened: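 Acute toxicity was tested in male Donryu rats weighing 130–160 g, with mortality as the end point.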

[4] = Therapeutic index, ratio of LD50 for po dosed Donryu rat assessed as mortality to ID50 for antiinflammatory activity in po dosed Donryu rat assessed as inhibition of carrageenan-induced paw edema; type: organism-based; conditions: in vivo, read-out: TI
[5] = Therapeutic index, ratio of UD50 for ulcerogenicity in po dosed Donryu rat assessed as gastric lesion to ID50 for antiinflammatory activity in po dosed Donryu rat assessed as inhibition of carrageenan-induced paw edema; type: organism-based, Stomach; conditions: in vivo, read-out: TI

O=C(Cc1ccc2c(c1)OCc1ccccc1C2=O)Oc1ccc(C(=O)O)cc1
ED50 [1]: 91.6 µmol/kg

CCOC(=O)CNC(=O)Cc1ccc2c(c1)OCc1ccccc1C2=O
ED50 [1]: > 50.9 µmol/kg

CC(=O)CCc1ccc2c(c1)OCc1ccccc1C2=O
ED50 [1]: 96.7 µmol/kg

CC(C(=O)O)c1ccc2c(c1)OCc1ccccc1C2 (stereo unspecified)
ED50 [1]: 12.7 µmol/kg

O=C(O)Cc1ccc2c(c1)Cc1ccc(Cl)cc1CO2
ED50 [1]: > 62.3 µmol/kg

COc1ccc(C(=O)/C=C/c2ccc3c(c2)C(=O)c2ccccc2CO3)cc1
ED50 [1]: > 122 µmol/kg

O=C(O)Cc1ccc2c(c1)SCc1sccc1C2=O
ED50 [1]: 40 µmol/kg

O=C1c2ccccc2COc2ccc(Cc3nnn[nH]3)cc21
ED50 [1]: > 61.6 µmol/kg

CCN(CC)CCOC(=O)Cc1ccc2c(c1)C(=O)c1ccccc1CO2
ED50 [1]: 133 µmol/kg

O=C(O)Cc1ccc2c(c1)OCc1ccsc1C2=O
ED50 [1]: 61.3 µmol/kg

O=C(O)Cc1ccc2c(c1)C(=O)c1sccc1CS2
ED50 [1]: > 62 µmol/kg

CC(CO)c1ccc2c(c1)OCc1ccccc1C2=O (stereo unspecified)
ED50 [1]: 6 µmol/kg

O=C(O)c1ccc2c(c1)OCc1ccccc1C2=O
ED50 [1]: > 70.8 µmol/kg

O=C(O)Cc1ccc2c(c1)OCc1ccccc1C2O (stereo unspecified)
ED50 [1]: > 66.6 µmol/kg

O=C(Cc1ccc2c(c1)OCc1ccccc1C2=O)OCC(O)CO (stereo unspecified)
TD50 [2]: 252 µmol/kg | LD50 [3]: 278 µmol/kg | selectivity ratio [4]: 9 | selectivity ratio [5]: 8.1 | ED50 [1]: 31 µmol/kg

O=C(O)Cc1ccc2c(c1)C(O)c1ccccc1CO2 (stereo unspecified)
ED50 [1]: > 66.6 µmol/kg

CC(=O)/C=C/c1ccc2c(c1)OCc1ccccc1C2=O
ED50 [1]: > 162 µmol/kg

O=C(O)c1ccc2c(c1)C(=O)c1ccccc1CO2
ED50 [1]: > 70.8 µmol/kg

CC(C(=O)O)c1ccc2c(c1)OCc1ccccc1C2=O (stereo unspecified)
ED50 [1]: 2.7 µmol/kg

O=C1c2ccccc2COc2ccc(-c3nnn[nH]3)cc21
ED50 [1]: > 64.7 µmol/kg

O=C(O)Cc1ccc2c(c1)Cc1ccccc1CO2
ED50 [1]: 99.1 µmol/kg

CC(C(=O)O)c1ccc2c(c1)OCc1ccsc1C2=O (stereo unspecified)
ED50 [1]: 43.7 µmol/kg

CC(CO)c1ccc2c(c1)C(=O)c1ccccc1CO2 (stereo unspecified)
ED50 [1]: 28.3 µmol/kg

O=C1c2ccccc2COc2cc(-c3nnn[nH]3)ccc21
ED50 [1]: > 64.7 µmol/kg

O=C(O)Cc1ccc2c(c1)OCc1ccccc1C2=O [OXEPINAC]
TD50 [2]: 279 µmol/kg | LD50 [3]: 383 µmol/kg | selectivity ratio [4]: 29.7 | selectivity ratio [5]: 21.6 | ED50 [1]: 12.9 µmol/kg

O=C(O)Cc1ccc2c(c1)C(=O)c1sccc1CO2
ED50 [1]: 75.1 µmol/kg

CC(=O)/C=C/c1ccc2c(c1)C(=O)c1ccccc1CO2
ED50 [1]: > 162 µmol/kg

O=C(O)Cc1ccc2c(c1)SCc1ccsc1C2=O
ED50 [1]: > 62 µmol/kg

O=C1c2ccccc2COc2cc(Cc3nnn[nH]3)ccc21
ED50 [1]: > 61.6 µmol/kg

CC1(C)OCC(COC(=O)Cc2ccc3c(c2)OCc2ccccc2C3=O)O1 (stereo unspecified)
TD50 [2]: 559 µmol/kg | LD50 [3]: 241 µmol/kg | selectivity ratio [4]: 2.4 | selectivity ratio [5]: 5.6 | ED50 [1]: 100 µmol/kg

O=C(O)Cc1ccc2c(c1)COc1ccccc1C2=O
ED50 [1]: 131 µmol/kg

O=C(O)Cc1ccc2c(c1)C(=O)c1ccccc1CO2 [ISOXEPAC]
ED50 [1]: 50 µmol/kg

O=C(O)Cc1ccc2c(c1)OCc1ccccc1C2
ED50 [1]: 35 µmol/kg

NC(=O)Cc1ccc2c(c1)C(=O)c1ccccc1CO2
ED50 [1]: > 67.4 µmol/kg
